We go through one molecule from ChEMBL document CHEMBL4622964, “Designing Dihydrofolate Reductase Inhibitors as X-ray Radiosensitizers to Reverse Radioresistance of Cervical Cancer” (ACS Med Chem Lett, 2020).

A short description of series [1]: Toxicity in BALB/c mouse xenografted with human HeLa cells assessed as liver damage at 4 mg/kg, iv administered for every 3 days for 21 days and measured after 24 hrs post last dose by H and E staining based light microscopic analysis. In kind it is organism-based. To be noted: in vivo. The essentials:
(§1)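 HeLa-tumor-bearing nude mice dosed at 4 mg/kg iv every 3 days for 21 days, alone or with X-rays; euthanized 24 h after last injection; heart, liver, lungs, kidneys and spleen sectioned and stained with H&E.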
Background: A xenograft is tissue or cells of one species grown in another, often human tumour cells in immunodeficient mice.

Series [2] deals with HeLa. Kind of series: Antiproliferative activity against human HeLa cells assessed as reduction in cell viability preincubated for 12 hrs followed by 4 Gy irradiation and measured after 60 hrs by MTT assay. In kind it is functional, cell-based. To be noted: light or radiation study. The essentials:
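MTT viability assay in HeLa cancer cells, with the test agent alone (0 Gy) or combined with 4 Gy X-rays. IC50 values are in μM. Sensitivity enhancement ratio = IC50(0 Gy)/IC50(4 Gy).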
(Tetrazolium dyes change colour on reduction, which living cells bring about.)

Series [3] concerns HeLa. Kind of series: Effect on dihydrofolate reductase protein expression in human HeLa cell lysates at 1 to 2 uM by Western blot analysis. The class given is functional, cell-based. (In general: A western blot detects proteins with antibodies after separation by electrophoresis.)
The test system of series [4] is HeLa. Kind of series: Induction of mitochondrial dysfunction in human HeLa cells assessed as change in mitochondrial membrane potential at 1 uM incubated for 24 hrs in presence of 4 Gy X-ray irradiation by JC1 staining based flow cytometry (reference value: 4.9%). The class given is functional. Summed up:
(§2)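 Mitochondrial membrane potential was assessed by JC-1 flow cytometry in HeLa cells treated at 1 μM without or with 4 Gy X-rays. Green fluorescence gives the proportion of cells with lost ΔΨm.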

Series [5] in a line: Toxicity in BALB/c mouse xenografted with human HeLa cells assessed as kidney damage by measuring effect on BUN level at 4 mg/kg, iv administered every 3 days for 21 days. The class given is organism-based. The settings on record: in vivo. The essentials:
(§3)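 HeLa xenograft nude mice dosed at 4 mg/kg iv every 3 days over 21 days, alone or with X-rays; blood collected 24 h after last injection for serum biochemistry: ALT, AST (liver), BUN and uric acid (kidney).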

A short description of series [6]: Drug localization in lysosome of human HeLa cells at 20 uM after 4 hrs by LysoTracker/DAPI staining based fluorescence microscopic analysis. The class given is ADME, subcellular. The essentials:
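HeLa cells pretreated with 20 μM compound; LysoTracker added 2 h and DAPI 30 min before each time point; compound green fluorescence (emission about 510 nm) overlaid with lysosome (red) and nucleus under fluorescence microscope.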

The test system of series [7] is HeLa. Nature of the series: Inhibition of cell migration in human HeLa cells assessed as reduction in spreading rate at 1 uM after 24 hrs in presence of 4 Gy X-ray irradiation by phase contrast microscopic analysis. In kind it is functional, cell-based. Summed up: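 Wound-healing scratch assay on HeLa monolayers, compound with or without 4 Gy X-rays; wound closure recorded by phase-contrast microscopy at set times; migrated cells counted manually; mean ± SD of three independent experiments.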

A short description of series [8]: Toxicity in BALB/c mouse xenografted with human HeLa cells assessed as liver damage by measuring effect on ALT level at 4 mg/kg, iv administered every 3 days for 21 days in presence of 4 Gy X-ray irradiation. In kind it is organism-based. The settings on record: in vivo. Summed up: as §3
The test system of series [9] is HeLa. Nature of the series: Induction of cell cycle arrest in human HeLa cells assessed as accumulation at S phase at 1 uM after 48 hrs by propidium iodide staining based flow cytometric analysis (reference value: 41.6%). The class given is functional.
Series [10] has as its system HeLa. Kind of series: Antimigratory activity in human HeLa cells assessed as inhibition of cell migration at 1 uM after 24 hrs by wound healing assay relative to control. In kind it is functional. The settings on record: read-out: INH. The essentials:
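Wound-healing scratch assay in HeLa cells. Cells were treated without or with 4 Gy X-rays, and wound closure was imaged by phase-contrast microscopy at the indicated times. Migrated cells were counted manually. Mean ± SD of three independent experiments.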

Series [11] is described as follows: Toxicity in BALB/c mouse xenografted with human HeLa cells assessed as spleen damage at 4 mg/kg, iv administered for every 3 days for 21 days and measured after 24 hrs post last dose by H and E staining based light microscopic analysis. The class given is organism-based. To be noted: in vivo. The essentials: as §1
The target of a further series is T1, Dihydrofolate reductase (Homo sapiens, UniProt P00374).
T1 sequence (P00374 whole entry): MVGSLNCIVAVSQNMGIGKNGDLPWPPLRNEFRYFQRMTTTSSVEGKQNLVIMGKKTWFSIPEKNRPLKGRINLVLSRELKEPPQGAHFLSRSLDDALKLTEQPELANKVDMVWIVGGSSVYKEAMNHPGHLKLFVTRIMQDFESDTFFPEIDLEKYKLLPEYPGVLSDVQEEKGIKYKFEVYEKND
Nature of the series: Inhibition of recombinant human DHFR using dihydrofolate as substrate in presence of NADPH.

Series [12] can be described thus: Toxicity in BALB/c mouse xenografted with human HeLa cells assessed as heart damage at 4 mg/kg, iv administered for every 3 days for 21 days and measured after 24 hrs post last dose in presence of 4 Gy X-ray irradiation by H and E staining based light microscopic analysis. In kind it is organism-based. The settings on record: in vivo. Summed up:
as §1

Series [13] relates to HeLa. Kind of series: Induction of cell cycle arrest in human HeLa cells assessed as accumulation at SubG1 phase at 1 uM after 48 hrs by propidium iodide staining based flow cytometric analysis (reference value: 0.8%). In kind it is functional.
In series [14] the test system is HeLa. Nature of the series: Induction of mitochondrial dysfunction in human HeLa cells assessed as change in mitochondrial membrane potential at 1 uM incubated for 24 hrs by JC1 staining based flow cytometry (reference value: 1.3%). The class given is functional. The essentials:
as §2

Series [15] concerns HeLa. Nature of the series: Induction of apoptosis in human HeLa cells assessed as caspase-9 activation at 1 uM using Ac-LEHD-AMC as substrate after 12 hrs by fluorescence based assay. The class given is functional, cell-based. Summed up:
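HeLa cells exposed to 1 μM compound with or without 4 Gy X-rays for 12 h; caspase 8, 9 and 3 activities measured; mean ± SD of three independent experiments.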

The nature of series [16]: Toxicity in BALB/c mouse xenografted with human HeLa cells assessed as kidney damage by measuring effect on uric acid level at 4 mg/kg, iv administered every 3 days for 21 days. In kind it is organism-based. The settings on record: in vivo. The essentials:
as §3

A short description of series [17]: Toxicity in BALB/c mouse xenografted with human HeLa cells assessed as body weight loss at 4 mg/kg, iv administered for every 3 days and measured after 21 days. In kind it is organism-based. The settings on record: in vivo, 504 h. The essentials:
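HeLa-tumor-bearing nude mice given compound at 4 mg/kg by tail-vein injection every 3 days, alone or with X-rays; body weight recorded across 21 days.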

A short description of series [18]: Toxicity in BALB/c mouse xenografted with human HeLa cells assessed as heart damage at 4 mg/kg, iv administered for every 3 days for 21 days and measured after 24 hrs post last dose by H and E staining based light microscopic analysis. To be noted: in vivo. The class given is organism-based. Summed up:
as §1

SMILES strings stand for the structures. Activity calls are given as the source filed them. The rule behind the calls is not given here.

Usually IC50 stands for the concentration needed to halve the response being measured. Take `Nc1nc(N)c2nc3c(nc2n1)-c1cccc2cccc-3c12`: the Activity entry in [1] is on record as “Non-Toxic”; in the series with HeLa [4], 32.3%; in [5], “Non-Toxic”; in series [8] it was “Non-Toxic”; in the series with HeLa [9], 29.2%; in series [11] it was “Non-Toxic”. For the same molecule, the Activity result is reported as “Non-Toxic” in series [12]; 6.9% in the series on HeLa [13]; 6.8% in the series on HeLa [14]; “Non-Toxic” in series [16]; “Non-Toxic” in [17]; “Non-Toxic” in series [18]. Also, the values for the IC50 with HeLa [2] and on Dihydrofolate reductase were 640 nM and 810 nM, respectively. The outcome with HeLa [3] and with HeLa [15] was Active. Besides, the Drug uptake result in series [6] is “Active”. In addition, the inhibition entry in the series with HeLa [7] was “Active”. The inhibition at 1 µM with HeLa [10] is 46%.
